Converted amounts (≈) assume the structure as drawn. “Also recorded” adds a separate entry of the source.
Legend:
[1] = target: Sertonin (5-Hydroxytrptamine) 5-HT2B (Homo sapiens, UniProt P41595); test: Lead Profiling Screen radioligand binding
[2] = intrinsic clearance in hepatic microsomes; assay type: in vitro ADME; conditions: rat; predicted hepatic clearance from microsomal CLint
[3] = system: Glutamate, NMDA, Phancyclidine; test: Lead Profiling Screen radioligand binding; conditions: 10 μM ML352
[4] = target: Sertonin (5-Hydroxytrptamine) 5-HT3 (Homo sapiens, UniProt P46098); test: Lead Profiling Screen radioligand binding
Chain of Sertonin (5-Hydroxytrptamine) 5-HT3 (P46098 24-478): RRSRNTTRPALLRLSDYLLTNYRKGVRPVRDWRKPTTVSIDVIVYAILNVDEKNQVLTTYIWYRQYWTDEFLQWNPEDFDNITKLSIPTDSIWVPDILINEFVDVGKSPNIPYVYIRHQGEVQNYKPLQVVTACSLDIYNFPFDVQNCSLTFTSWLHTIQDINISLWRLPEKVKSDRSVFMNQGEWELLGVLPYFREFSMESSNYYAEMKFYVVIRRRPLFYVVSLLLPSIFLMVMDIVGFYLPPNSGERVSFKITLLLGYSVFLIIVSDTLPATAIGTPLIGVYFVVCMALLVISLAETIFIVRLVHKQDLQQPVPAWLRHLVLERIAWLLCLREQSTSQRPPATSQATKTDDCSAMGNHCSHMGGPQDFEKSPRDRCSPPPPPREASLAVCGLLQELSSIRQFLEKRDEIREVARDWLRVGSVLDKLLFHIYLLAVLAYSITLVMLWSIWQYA

hCHT LV-AA = hCHT LV-AA (Homo sapiens, UniProt Q9GZV3, L531A/V532A); test: [3H]choline uptake in HEK 293 cells transfected with hCHT LV-AA; assay type: cell-based; conditions: ML352 at 200 or 800 nM in saturation choline transport assays
Histamine, H3 = Histamine, H3 (Homo sapiens, UniProt Q9Y5N1); test: Lead Profiling Screen radioligand binding
[5] = target: Transporter, Dopamine (DAT) (Homo sapiens, UniProt Q01959); test: Lead Profiling Screen radioligand binding
Chain of Transporter, Dopamine (DAT) (Q01959 whole entry): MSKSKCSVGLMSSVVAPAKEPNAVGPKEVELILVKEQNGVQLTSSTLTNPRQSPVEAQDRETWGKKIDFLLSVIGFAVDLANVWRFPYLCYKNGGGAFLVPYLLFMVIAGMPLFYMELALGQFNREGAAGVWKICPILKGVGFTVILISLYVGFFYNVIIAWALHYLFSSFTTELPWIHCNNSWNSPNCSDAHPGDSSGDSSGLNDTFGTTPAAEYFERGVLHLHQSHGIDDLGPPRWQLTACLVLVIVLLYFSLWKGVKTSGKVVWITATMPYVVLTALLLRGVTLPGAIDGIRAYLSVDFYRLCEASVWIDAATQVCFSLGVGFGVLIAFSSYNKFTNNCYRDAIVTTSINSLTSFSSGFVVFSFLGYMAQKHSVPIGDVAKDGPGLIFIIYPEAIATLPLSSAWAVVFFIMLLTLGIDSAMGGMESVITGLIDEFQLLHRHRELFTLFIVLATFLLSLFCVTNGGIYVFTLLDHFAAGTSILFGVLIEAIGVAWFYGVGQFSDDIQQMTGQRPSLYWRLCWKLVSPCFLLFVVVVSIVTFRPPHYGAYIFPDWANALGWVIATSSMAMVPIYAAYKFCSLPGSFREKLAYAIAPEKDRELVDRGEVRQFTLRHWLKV

GABAA, Muscimol, Central = test: Lead Profiling Screen radioligand binding; conditions: 10 μM ML352
Estrogen Erα = Estrogen Erα (Homo sapiens, UniProt P03372); test: Lead Profiling Screen radioligand binding
ChAT = ChAT (Mus musculus, UniProt Q03059); test: ChAT activity in mouse forebrain extracts; assay type: biochemical; conditions: concentrations well above the CHT Ki
Chain of ChAT (Q03059 whole entry): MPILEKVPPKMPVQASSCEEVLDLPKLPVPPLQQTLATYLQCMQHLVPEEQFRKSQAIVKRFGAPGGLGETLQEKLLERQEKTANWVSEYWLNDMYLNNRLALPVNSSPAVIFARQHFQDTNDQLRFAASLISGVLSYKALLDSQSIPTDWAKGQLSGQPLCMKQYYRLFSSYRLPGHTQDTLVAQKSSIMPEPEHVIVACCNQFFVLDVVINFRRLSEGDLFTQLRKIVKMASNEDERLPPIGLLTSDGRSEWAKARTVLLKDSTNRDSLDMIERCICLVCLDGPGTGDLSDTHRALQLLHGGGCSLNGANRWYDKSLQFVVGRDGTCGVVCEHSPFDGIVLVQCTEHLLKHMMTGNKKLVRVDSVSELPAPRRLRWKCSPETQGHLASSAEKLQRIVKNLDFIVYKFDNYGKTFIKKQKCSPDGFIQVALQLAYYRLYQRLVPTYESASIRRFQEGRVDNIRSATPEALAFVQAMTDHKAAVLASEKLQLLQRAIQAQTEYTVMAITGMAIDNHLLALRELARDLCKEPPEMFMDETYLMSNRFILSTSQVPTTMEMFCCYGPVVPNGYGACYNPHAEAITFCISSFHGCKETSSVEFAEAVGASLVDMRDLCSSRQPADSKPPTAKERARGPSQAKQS

GABAB1A = GABAB1A (Homo sapiens, UniProt Q9UBS5); test: Lead Profiling Screen radioligand binding
[6] = system: nontransfected HEK 293 cells; test: [3H]choline accumulation in nontransfected HEK 293 cells; assay type: cell-based, human; conditions: 5 μM ML352; data not shown
Imidazoline I2, Central = test: Lead Profiling Screen radioligand binding; conditions: 10 μM ML352
Melatonin MT1 = Melatonin MT1 (Homo sapiens, UniProt P48039); test: Lead Profiling Screen radioligand binding
Chain of Melatonin MT1 (P48039 whole entry): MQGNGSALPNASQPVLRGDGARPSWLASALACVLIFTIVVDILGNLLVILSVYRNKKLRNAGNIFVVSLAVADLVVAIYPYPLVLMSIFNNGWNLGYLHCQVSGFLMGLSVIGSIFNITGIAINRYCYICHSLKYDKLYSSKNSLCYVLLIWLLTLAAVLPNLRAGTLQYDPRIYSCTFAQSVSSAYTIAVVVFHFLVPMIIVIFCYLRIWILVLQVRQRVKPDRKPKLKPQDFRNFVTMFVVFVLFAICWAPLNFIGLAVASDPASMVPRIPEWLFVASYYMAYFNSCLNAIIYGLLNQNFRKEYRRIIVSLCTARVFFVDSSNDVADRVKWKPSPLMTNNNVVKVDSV

[7] = brain tissue distribution in Sprague-Dawley rats; assay type: in vivo; conditions: male, rat, brain/plasma, iv, 1 mg/kg
[8] = target: Epidermal Growth Factor (EGF) (Homo sapiens, UniProt P00533); test: Lead Profiling Screen radioligand binding
Dopamine D1 = Dopamine D1 (Homo sapiens, UniProt P21728); test: Lead Profiling Screen radioligand binding
P450 2C9 = P450 2C9 (Homo sapiens, UniProt P11712)
Neuropeptide Y Y1 = Neuropeptide Y Y1 (Homo sapiens, UniProt P25929); test: Lead Profiling Screen radioligand binding
Chain of Neuropeptide Y Y1 (P25929 whole entry): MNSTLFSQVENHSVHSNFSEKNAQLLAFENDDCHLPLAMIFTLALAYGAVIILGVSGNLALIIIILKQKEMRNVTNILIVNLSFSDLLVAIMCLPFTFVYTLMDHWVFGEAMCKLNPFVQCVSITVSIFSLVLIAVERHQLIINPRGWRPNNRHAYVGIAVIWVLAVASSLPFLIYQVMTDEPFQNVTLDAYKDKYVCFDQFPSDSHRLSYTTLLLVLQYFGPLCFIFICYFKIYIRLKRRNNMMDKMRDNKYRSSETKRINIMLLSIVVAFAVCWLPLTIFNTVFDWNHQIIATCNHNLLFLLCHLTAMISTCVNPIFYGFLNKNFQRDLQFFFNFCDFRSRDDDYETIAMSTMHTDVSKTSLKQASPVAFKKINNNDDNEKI

Phorbol Ester = test: Lead Profiling Screen radioligand binding; conditions: 10 μM ML352
P450 1A2 = P450 1A2 (Homo sapiens, UniProt P05177); test: cytochrome P450 inhibition; assay type: in vitro ADME
Chain of P450 1A2 (P05177 whole entry): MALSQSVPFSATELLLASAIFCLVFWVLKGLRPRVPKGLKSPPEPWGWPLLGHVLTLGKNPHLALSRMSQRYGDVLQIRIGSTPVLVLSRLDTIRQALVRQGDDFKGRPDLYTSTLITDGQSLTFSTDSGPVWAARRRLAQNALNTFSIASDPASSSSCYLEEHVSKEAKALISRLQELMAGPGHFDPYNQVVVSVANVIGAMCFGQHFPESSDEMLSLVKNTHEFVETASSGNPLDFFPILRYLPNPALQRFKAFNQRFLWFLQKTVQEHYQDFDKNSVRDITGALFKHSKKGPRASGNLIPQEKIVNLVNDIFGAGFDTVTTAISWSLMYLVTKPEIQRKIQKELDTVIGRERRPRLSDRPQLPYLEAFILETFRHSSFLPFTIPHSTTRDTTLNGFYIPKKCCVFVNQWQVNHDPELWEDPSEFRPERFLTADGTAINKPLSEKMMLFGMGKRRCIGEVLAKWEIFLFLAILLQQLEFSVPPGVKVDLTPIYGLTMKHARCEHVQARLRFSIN

Muscarinic M2 = Muscarinic M2 (Homo sapiens, UniProt P08172); test: Lead Profiling Screen radioligand binding
[9] = intrinsic clearance in hepatic microsomes; assay type: in vitro ADME; conditions: human; predicted hepatic clearance from microsomal CLint
[10] = system: Calcium Channel L-Type, Benzothiazepine; test: Lead Profiling Screen radioligand binding; conditions: 10 μM ML352
Adrenergic α2A = Adrenergic α2A (Homo sapiens, UniProt P08913); test: Lead Profiling Screen radioligand binding
P450 2D6 = P450 2D6 (Homo sapiens, UniProt P10635); test: cytochrome P450 inhibition
Rolipram = test: Lead Profiling Screen radioligand binding; conditions: 10 μM ML352
[11] = target: Transporter, Serotonin (5-hydroxytryptamine) (SERT) (Homo sapiens, UniProt P31645); test: Lead Profiling Screen radioligand binding
Chain of Transporter, Serotonin (5-hydroxytryptamine) (SERT) (P31645 whole entry): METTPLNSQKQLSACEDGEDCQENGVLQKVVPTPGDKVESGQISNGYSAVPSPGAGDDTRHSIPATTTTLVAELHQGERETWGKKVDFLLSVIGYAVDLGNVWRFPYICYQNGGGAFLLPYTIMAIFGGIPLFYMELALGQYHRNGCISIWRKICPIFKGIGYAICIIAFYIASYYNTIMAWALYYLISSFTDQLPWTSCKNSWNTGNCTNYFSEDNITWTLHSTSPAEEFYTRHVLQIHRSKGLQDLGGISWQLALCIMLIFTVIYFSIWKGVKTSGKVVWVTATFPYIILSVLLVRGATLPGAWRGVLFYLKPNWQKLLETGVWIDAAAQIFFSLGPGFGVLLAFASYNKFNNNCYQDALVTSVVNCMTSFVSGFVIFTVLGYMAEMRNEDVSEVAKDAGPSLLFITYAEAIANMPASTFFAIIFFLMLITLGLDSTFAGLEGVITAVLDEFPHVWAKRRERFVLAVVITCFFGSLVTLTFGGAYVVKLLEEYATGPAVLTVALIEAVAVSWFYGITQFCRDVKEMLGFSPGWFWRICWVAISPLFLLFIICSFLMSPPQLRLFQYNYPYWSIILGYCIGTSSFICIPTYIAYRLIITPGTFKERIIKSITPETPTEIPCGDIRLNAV

Bradykinin B2 = Bradykinin B2 (Homo sapiens, UniProt P30411); test: Lead Profiling Screen radioligand binding
Opiate δ1 (OP1, DOP) = Opiate δ1 (OP1, DOP) (Homo sapiens, UniProt P41143); test: Lead Profiling Screen radioligand binding
Chain of Opiate δ1 (OP1, DOP) (P41143 whole entry): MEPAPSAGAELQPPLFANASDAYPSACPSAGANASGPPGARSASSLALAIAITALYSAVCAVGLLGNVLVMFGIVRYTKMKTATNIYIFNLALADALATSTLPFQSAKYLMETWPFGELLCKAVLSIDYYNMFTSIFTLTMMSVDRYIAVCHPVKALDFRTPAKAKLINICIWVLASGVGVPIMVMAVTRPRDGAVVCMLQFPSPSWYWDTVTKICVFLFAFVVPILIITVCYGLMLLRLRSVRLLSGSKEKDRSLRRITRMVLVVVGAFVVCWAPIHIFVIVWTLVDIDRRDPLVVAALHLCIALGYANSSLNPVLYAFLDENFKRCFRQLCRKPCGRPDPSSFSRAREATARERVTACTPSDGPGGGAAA

Endothelin ETB = Endothelin ETB (Homo sapiens, UniProt P24530); test: Lead Profiling Screen radioligand binding
[12] = target: dopamine transporter (DAT) (Homo sapiens, UniProt Q01959); test: [3H]DA uptake in HEK293 hDAT cells; assay type: cell-based; conditions: transfected HEK 293 cells
Chain of dopamine transporter (DAT) (Q01959 whole entry): as the sequence (Q01959 whole entry) above

PBS solubility = assay type: physicochemical; conditions: aqueous buffer
Histamine, H2 = Histamine, H2 (Homo sapiens, UniProt P25021); test: Lead Profiling Screen radioligand binding
Chain of Histamine, H2 (P25021 whole entry): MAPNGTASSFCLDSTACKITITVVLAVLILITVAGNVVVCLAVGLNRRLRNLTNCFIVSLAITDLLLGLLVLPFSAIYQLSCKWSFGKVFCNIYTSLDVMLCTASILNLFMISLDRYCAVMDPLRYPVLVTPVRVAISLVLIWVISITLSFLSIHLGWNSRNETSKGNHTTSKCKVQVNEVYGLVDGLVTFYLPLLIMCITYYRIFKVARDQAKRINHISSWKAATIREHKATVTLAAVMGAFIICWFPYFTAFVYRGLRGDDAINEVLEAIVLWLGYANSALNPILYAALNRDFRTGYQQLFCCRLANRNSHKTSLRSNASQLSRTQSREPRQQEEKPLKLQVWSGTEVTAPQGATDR

[13] = target: Nicotinic Acetylcholine α1, Bungarotoxin (Homo sapiens, UniProt P02708+P07510+Q07001); test: Lead Profiling Screen radioligand binding
Potassium Channel [KATP] = test: Lead Profiling Screen radioligand binding; conditions: 10 μM ML352
hERG potassium channel = hERG potassium channel (Homo sapiens, UniProt Q12809); test: Lead Profiling Screen radioligand binding
Muscarinic M1 = Muscarinic M1 (Homo sapiens, UniProt P11229); test: Lead Profiling Screen radioligand binding
SERT = SERT (Mus musculus, UniProt Q60857); test: serotonin uptake in mouse forebrain synaptosomes; assay type: biochemical; conditions: 5 μM ML352
In short: (§1)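 Crude P2 synaptosomes from forebrains of male C57BL/6J mice (8–10 weeks), taken after decapitation under urethane. Incubated 10 min at 37 °C in Krebs bicarbonate buffer with 100 nM [3H]dopamine or [3H]serotonin ± test compound. Stopped on ice, rapidly filtered, counted by scintillation. Specific uptake defined with cocaine 1 μM (DAT) or citalopram 1 μM (SERT). Protein by BCA; n = 3.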

Adrenergic α1D = Adrenergic α1D (Homo sapiens, UniProt P25100); test: Lead Profiling Screen radioligand binding
Adrenergic α1B = Adrenergic α1B (Rattus norvegicus, UniProt P15823); test: Lead Profiling Screen radioligand binding
DAT = DAT (Mus musculus, UniProt Q61327); test: dopamine uptake in mouse forebrain synaptosomes; assay type: biochemical; conditions: 5 μM ML352
Chain of DAT (Q61327 whole entry): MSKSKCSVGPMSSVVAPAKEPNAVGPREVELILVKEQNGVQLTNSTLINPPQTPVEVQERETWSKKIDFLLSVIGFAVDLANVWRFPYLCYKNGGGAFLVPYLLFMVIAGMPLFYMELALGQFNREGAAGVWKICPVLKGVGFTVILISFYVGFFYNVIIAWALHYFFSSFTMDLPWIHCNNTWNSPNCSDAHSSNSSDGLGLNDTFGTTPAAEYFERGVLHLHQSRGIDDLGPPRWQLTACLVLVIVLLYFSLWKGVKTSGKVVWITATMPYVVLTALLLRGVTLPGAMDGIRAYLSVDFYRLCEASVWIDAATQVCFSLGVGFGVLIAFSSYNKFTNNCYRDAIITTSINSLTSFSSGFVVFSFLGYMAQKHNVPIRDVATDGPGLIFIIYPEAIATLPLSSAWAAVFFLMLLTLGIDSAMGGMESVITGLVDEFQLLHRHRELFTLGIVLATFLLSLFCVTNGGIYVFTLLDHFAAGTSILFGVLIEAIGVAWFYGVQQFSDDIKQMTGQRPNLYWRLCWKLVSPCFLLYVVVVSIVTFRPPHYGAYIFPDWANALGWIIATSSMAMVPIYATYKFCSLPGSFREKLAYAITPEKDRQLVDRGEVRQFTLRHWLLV
In short: as §1

In the case of `COc1ccc(C(=O)NCc2cc(C(C)C)no2)cc1OC1CCN(C)CC1` [ML352, N-((3-isopropylisoxazol-5-yl)methyl)-4-methoxy-3-((1-methylpiperidin-4-yl)oxy)benzamide], the inhibition at 10 µM [1] is reported as -7%, the CLhep [2] is reported as 40.3 mL/min/kg and the “% inhibition” value [3] is reported as “–5%”. The inhibition at 10 µM [4] was 2%, the “mode of choline uptake inhibition” value (hCHT LV-AA) was “noncompetitively inhibits” and the inhibition at 10 µM (Histamine, H3) was 7%. The inhibition at 10 µM [5] was 4%, the “% inhibition” value (GABAA, Muscimol, Central) was 9% and the inhibition at 10 µM (Estrogen Erα) was 4%. For the same compound, the “inhibition of ChAT activity” value (ChAT) was “no ability; also recorded: lacks activity; also recorded: no inhibition”, the inhibition at 10 µM (GABAB1A) was -9% and the “effect on [3H]choline accumulation in nontransfected HEK 293 cells” value [6] was under 20%. The “% inhibition” value (Imidazoline I2, Central) was 16%, the inhibition at 10 µM (Melatonin MT1) was 5% and the Kp at […] [7] was 0.2. The inhibition at 10 µM [8] was 5%, the inhibition at 10 µM (Dopamine D1) was 9% and the IC50 (P450 2C9) was over 30 µM. For the same compound, the inhibition at 10 µM (Neuropeptide Y Y1) was -2%, the “% inhibition” value (Phorbol Ester) was 5% and the IC50 (P450 1A2) was over 30 µM. For the same compound, the inhibition at 10 µM (Muscarinic M2) was 12%, the CLhep [9] was 6.9 mL/min/kg and the “% inhibition” value [10] was 3%. The inhibition at 10 µM (Adrenergic α2A) was 43%, the IC50 (P450 2D6) was over 30 µM and the “% inhibition” value (Rolipram) was 1%. The inhibition at 10 µM [11] was 2%, the inhibition at 10 µM (Bradykinin B2) was -3% and the inhibition at 10 µM (Opiate δ1 (OP1, DOP)) was -2%. For the same compound, the inhibition at 10 µM (Endothelin ETB) was -2%, the “inhibitory activity at DAT” value [12] was “lack of inhibitory activity” and the solubility (PBS solubility) was 98.2 ± 1.1 µM (≈ 38.1 µg/mL). For the same compound, the inhibition at 10 µM (Histamine, H2) was 20%, the inhibition at 10 µM [13] was 7% and the “% inhibition” value (Potassium Channel [KATP]) was 4%. For the same compound, the inhibition at 10 µM (hERG potassium channel) was 16%, the inhibition at 10 µM (Muscarinic M1) was 32% and the “inhibition of SERT” value (SERT) was “fails to inhibit”. The inhibition at 10 µM (Adrenergic α1D) was 24%, the inhibition at 10 µM (Adrenergic α1B) was 3% and the “inhibition of DAT” value (DAT) was “fails to inhibit”.

Reference: PMC4367188 (ACS Chemical Neuroscience, 2015)
